TAAR1 antagonist: human TAAR1 antagonists, primary screen, Fluo-8 calcium fluorescence, CHO RD-HGA16 cells. Trace amine-associated receptor 1 (Homo sapiens), Q96RJ0. antagonist. inhibition, % at 3 µM. actives 1.5% (n = 360,000);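 active = inhibition above a per-plate cutoff, the mean inhibition of test compounds on that plate plus 3 SD, cut at about 49% in these data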;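 note: 0% = DMSO plus EC80 beta-PEA response and 100% = DMSO alone without agonist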
Target sequence (Q96RJ0 whole entry, looked up): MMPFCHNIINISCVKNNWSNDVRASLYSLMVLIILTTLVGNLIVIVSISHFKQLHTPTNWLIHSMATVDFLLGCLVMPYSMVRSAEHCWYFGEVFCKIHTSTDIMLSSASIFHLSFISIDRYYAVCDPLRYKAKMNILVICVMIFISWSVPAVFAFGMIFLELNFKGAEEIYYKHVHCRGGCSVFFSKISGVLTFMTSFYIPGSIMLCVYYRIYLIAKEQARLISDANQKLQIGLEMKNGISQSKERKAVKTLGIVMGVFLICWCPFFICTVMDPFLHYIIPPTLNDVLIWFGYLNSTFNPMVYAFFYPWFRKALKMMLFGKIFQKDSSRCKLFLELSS
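System: RD-HGA16 CHO cells with stable hTAAR1 and Gα16 | Probe or stimulus: EC80 β-phenethylamine stimulus | Dosing: 3 µM, single point | Times: Dye loading 75 min at 37 °C, then 30 min room temperature | Measured by: Fluo-8 calcium-sensitive fluorescence | Read-out basis: % inhibition of agonist calcium response | Replicates: n of 1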
TAAR1 agonist: human TAAR1 agonists, primary screen, Fluo-8 calcium fluorescence, CHO RD-HGA16 cells; actives 0.99% (n = 360,000); activation, % at 3 µM; Trace amine-associated receptor 1 (Homo sapiens), Q96RJ0; vehicle wells 0%, saturating PEA agonist 100%;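 active = activation above the mean activation of all test compounds in the run plus 3 SD, cut at about 38% in these data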
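Test system: RD-HGA16 (CHO) cells co-expressing Gα16 and hTAAR1 | Doses: Single dose, 3 µM | Schedule: 17-24 h seeding, 75 min 37 °C dye, 30 min RT | Evaluation: % activation from peak over basal fluorescence ratio, DMSO-to-PEA scaled | Technique: Kinetic Fluo-8 calcium fluorescence | Benchmarks: Low control DMSO, high control PEA (EC100)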
rCAG binder: binders of r(CAG) RNA repeats, primary screen, biochemical, fluorescence | r(CAG) RNA repeat, TO-PRO-1 dye displacement fluorescence | inhibition, % at 3 µM | actives 1.3% (n = 370,000);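 active = inhibition above the plate cutoff, the mean of all test compounds on that plate plus 3 SD, cut at about 35% in these data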;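 note: 0% = DMSO alone and 100% = 100 µM mitoxantrone as full dye displacement; higher means more dye released from RNA so lower well fluorescence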
HCV NS3 hel inh: inhibitors of HCV NS3 helicase, primary screen, biochemical, Cy5 molecular beacon fluorescence. Hepatitis C virus NS3 helicase. NS3 helicase DNA unwinding. inhibition, % at 10.9 µM. actives 0.56% (n = 290,000). AID 1800, 2009;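 active = inhibition above the mean of all tested compounds plus 3 SD, set per campaign, cut at about 35% in these data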;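 note: 0% = DMSO wells and 100% = thioflavine S control wells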
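assay system = NS3 helicase fragment of HCV | buffer or medium = MOPS pH 6.5, MgCl2, DTT, Tween20, BSA | timing = 60 min unwinding reaction at 25 °C after ATP addition | signal = Cy5 beacon fluorescence read at start and 1 h | read-out basis = % inhibition of unwinding | control set = low DMSO, high thioflavine S at 110 µM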
HCV core dimer: inhibitors of HCV core protein dimerization, primary screen, biochemical, TR-FRET, high-throughput | AID 1899, 2009 | actives 0.33% (n = 300,000) | inhibition, % at 5 µM | TR-FRET GST/Flag-core106 dimerization, 1536-well;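 active = inhibition above the mean of all tested compounds plus 3 SD, set per screening campaign, cut at about 45% in these data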
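assay system = GST-tagged and Flag-tagged HCV core protein residues 1-106 | controls = unlabelled core106 and no-GST-core106 wells | incubation = compound-protein-antibody incubation 4 h at 22.5 °C | probe or stimulus = Eu donor and XL665 acceptor anti-tag antibodies | read-out = % inhibition based on acceptor/donor emission ratio | signal = TR-FRET 671 and 617 nm emission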
Numbers without * were called inactive; i = inactive; nt = no result given; ! = a repeat was not active. Rows were chosen to be rich in hits. Some 3.7% of all compounds tested hit in one or more screens of this group.

SMILES | TAAR1 antagonist | TAAR1 agonist | rCAG binder | HCV NS3 hel inh | HCV core dimer
CCOC(=O)C1CCCN(c2ccc([N+](=O)[O-])c3nonc23)C1 (stereo not given) | 71.5* | 225.2* | i | -8.1 | nt
CCOc1cccc(CNCCc2c(C)[nH]c3ccc(OC(F)(F)F)cc23)c1O | 49.0* | 54.7* | 6.5 | -76.0 | -6.9
Cc1ccccc1CCC[C@H](CC1CCCCC1)CN(C)C(=O)Oc1ccccc1 | nt | nt | 4.4 | nt | nt
COc1ccccc1OP(=O)(Nc1cccnc1)Oc1ccccc1OC | 59.7* | 15.3 | -5.3 | -49.3 | 2.2
C#C[C@]1(O)CCC2C3C(=O)C=C4C=CCC[C@]4(C)C3CC[C@@]21C (stereo not given in full) | 48.6* | 14.1 | 1.1 | nt | nt
Cc1cccc(NP(=O)(Oc2ccccc2F)Oc2ccccc2F)c1 | 53.1* | 3.5 | -8.1 | -4.0 | 2.5
N#CCC[C@H]1CC[C@]2(CCCN(Cc3ccccn3)C2)O1 | nt | nt | 1.7 | nt | nt
COc1ccc(CC(C)NCCC(c2ccccc2)c2ccccc2)cc1 (stereo not given) | 42.6 | 42.5* | 7.6 | -47.2 | -254.8
COC(=O)C1=C(c2ccc(F)cc2OCc2ccccc2)C[C@@H]2CC[C@H]1N2C(=O)NCc1ccc(N(C)C)cc1 | 46.6 | 4.7 | 4.1 | nt | nt
O=C(NC(Cc1ccccc1)P(=O)(O)Oc1ccccc1)OCc1ccccc1 (stereo not given) | nt | nt | 5.5 | nt | nt
CCOP(=O)(OCC)c1ccc(OP(=O)(c2cccc([N+](=O)[O-])c2)c2cccc([N+](=O)[O-])c2)cc1 | -17.0 | 5.2 | 0.0 | -3.0 | 6.3
COP(=O)(C(=O)Nc1ccccc1)C(CC(C)C)NC(=O)OCc1ccccc1 (stereo not given) | nt | nt | -0.4 | nt | nt
Cc1ccc(C)c(NP(=O)(Oc2ccccc2)Oc2ccccc2)c1 | 80.0* | 8.0 | -5.2 | 1.0 | 7.8
O=C(CNC(=O)OCc1ccccc1)NC(Cc1ccccc1)P(=O)(Oc1ccccc1)Oc1ccccc1 (stereo not given) | nt | nt | 5.7 | nt | nt
O=C(CN1C(=O)[C@@H](Cc2c[nH]c3ccccc23)N=C(c2ccccc2)c2ccccc21)NC1CCCCC1 | nt | nt | 8.7 | nt | nt
Cc1[nH]c2ccc(OC(F)(F)F)cc2c1CCNCc1cccc([N+](=O)[O-])c1 | 49.4* | 44.3* | -5.2 | -55.2 | -5.5
Cc1cc(C)cc(N2C(=O)NC(=O)/C(=C\c3cccn3-c3ccccc3)C2=O)c1 | 47.3 | 42.8* | 10.5 | 23.6 | -0.3
CCCCNC(C)Cc1ccccc1 (stereo not given) | 2.1 | 0.6 | -1.2 | nt | nt
CC1CCN(CC(=O)c2ccc3c(c2)OCCO3)CC1 | -8.1 | 0.1 | 1.7 | -6.8 | 1.6
O=[N+]([O-])c1cccc(NP(=O)(Oc2ccccc2)Oc2ccccc2)c1 | 58.2* | 2.5 | -3.1 | -5.5 | 15.1
Clc1ccc(COC(Cn2ccnc2)c2ccc(Cl)cc2Cl)c(Cl)c1 (stereo not given) | 53.1*! | 18.8 | 3.0 | -61.6 | 13.8
O=CNc1ccc(OP(=O)(Oc2ccccc2)Oc2ccccc2)cc1 | 9.0 | -1.4 | -4.8 | -13.5 | 5.0
CC1CCCN(CC(=O)c2ccc(Cl)c(Cl)c2)C1 (stereo not given) | 6.1 | 41.8* | 4.3 | -3.0 | 1.1
Cc1ccc(NP(=O)(Oc2ccccc2F)Oc2ccccc2F)cc1C | 12.6 | 12.9 | -3.5 | -33.1 | 3.4
Cc1cccc(OP(=O)(Oc2ccccc2)OC(c2ccccc2)C(F)(F)F)c1 (stereo not given) | 50.7* | 0.9 | -0.5 | -3.8 | 7.5
COC(=O)C1=C(c2ccc(F)cc2OCc2ccccc2)C[C@@H]2CC[C@H]1N2C(=O)NCc1ccc(Br)cc1 | 51.1* | 12.1 | 3.4 | nt | nt
CC(=O)N1c2ccccc2C(c2ccccc2)=NCC1C(=O)NCc1ccccc1 (stereo not given) | nt | nt | 3.1 | nt | nt
c1cncc(-c2ccc3n2Cc2cnnn2-c2ccccc2-3)c1 | nt | nt | -2.1 | nt | nt
Cc1[nH]c2ccc(OC(F)(F)F)cc2c1CCNCc1ccc(Cl)cc1 | 35.1 | 38.5* | 1.6 | -71.4 | nt
COc1ccc2[nH]c(C)c(CCNCc3cccnc3)c2c1 | -4.1 | 9.5 | -0.1 | nt | nt
